Experimental data pooled from the literature.
Target: Bone morphogenetic protein receptor type-1B (BMPR1B, Homo sapiens, UniProt O00238)

| SMILES | read-out | action | method | tested at | endpoint | result |
| --- | --- | --- | --- | --- | --- | --- |
| Cc1cc(NC(=O)c2cccc3cc(-c4cccc5[nH]nc(N)c45)ccc23)ccc1F | enzyme activity | inhibitor |  | 0.1 µM | activity vs control | 100% |
| CNC(=O)c1ccc(Nc2ncc(C(F)(F)F)c(NCc3nccnc3N(C)S(C)(=O)=O)n2)cc1 | cell-free assay |  | competition with immobilised ligand | 0.1 µM | remaining binding | 65% |
| O=C(Nc1cnn(-c2csc(C(=O)NC3COC3)c2)c1)Nc1ccccc1Cl | enzyme activity | inhibitor |  | 5 µM | remaining activity | 109% |
| CC(C)(O)[C@H]1CC[C@H](Nc2ccc3ncc(-c4cccc(C(F)(F)F)c4)n3n2)CC1 | enzyme activity | inhibitor |  | 1 µM | remaining activity | 147% |
| Nc1ncnc2occ(-c3ccc(NC(=O)Nc4cc(C(F)(F)F)ccc4F)cc3)c12 | cell-free assay |  |  | 20 µM | remaining signal | 37% |
| C[C@@H]1CCN(c2nccc(-c3cnn4ncccc34)n2)C1 | binding |  |  | 1 µM | remaining binding | 68% |
| Cc1ccc(NC(=O)c2ccc(C)c(C(F)(F)F)c2)cc1C#Cc1nn(C2CCC(O)CC2)c2ncnc(N)c12 (stereo not shown) | cell-free assay |  |  | 10 µM | remaining signal | 18% |
| Cc1ccc(C(=O)Nc2ccc(CN3CCN(C)CC3)c(C(F)(F)F)c2)cc1C#Cc1cnc2cccnn12 | enzyme activity |  |  | 23.5 nM | remaining activity | 96% |
| N#Cc1ccc(Nc2ccc3[nH]c(=O)[nH]c3c2)c(Cl)c1 | cell-free assay |  | competition with immobilised ligand | 1 µM | remaining binding | 100% |
| COc1cc(Cl)c(C(=O)N[C@@H](CN[C@H]2CC[C@@H](N)CC2)Cc2ccc(C#N)cc2)cc1-c1ccc(CN[C@H](C)c2ccc(C)cc2)o1 | enzyme activity | inhibitor |  | 1 µM | remaining activity | 101% |
| CN1CC(Oc2cnc(C#N)cc2-c2ccn3nc(NC(=O)C4CC4)cc3c2)C1 | enzyme activity | inhibitor |  | 1 µM | inhibition | -1% |
| Cc1sc(C(=O)NC2COC2)cc1-n1cc(NC(=O)Nc2c(F)cccc2Cl)cn1 | enzyme activity | inhibitor |  | 10 µM | remaining activity | 104% |
| Cc1cnc(NC2CCOCC2)nc1-n1cnc(C(=O)NC(CN)c2cc(F)cc(Cl)c2)c1 (stereo not shown) | enzyme activity | inhibitor | radiometric | 1 µM | remaining activity | 106% |
